Values joined by “and” are separate entries in the source; they are usually repeats but may differ in a detail not shown here. Identical values can stand only once. “Also recorded” adds a separate entry of the source.
Assays:
[1] = competition with equimolar amounts of ligands with gallium, cited from earlier work
[2] = Normal organ dosimetry from whole body PET and urine collection, OLINDA/EXM; type: in vivo, human
Method in brief: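 Eight men received up to ~232 MBq IV. Six top-of-skull to mid-thigh PET scans (10 beds × 90 s) started ~1, 20, 40, 60, 120 and 150 min. Two low-dose CTs gave attenuation correction. Urine from voids after scans 4 and 6 was gamma-counted. Organ activities came from PET images; cortical bone from femur shaft density × 2130 cm3. Time-activity curves fitted mono/bi-exponentially or by Riemann sum.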

[3] = Subject tolerability to radiotracer administration; type: in vivo, human
[4] = tested on: prostate cancer osseous metastases; type: in vivo, human
Method in brief: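 Tracer given IV to men with prostate cancer and known or suspected bone metastases. 60-min dynamic PET from injection over a known or suspected lesion site, then skull-base to mid-thigh PET/CT at ~90 and 180 min. SUVpeak from 1 cm spheres on lesions, blood pool and normal bone. List-mode data subsampled to emulate lower activities (10 replicates, TOF OSEM, 4-mm voxels). Lesion SNR = Lmax/Lmax SD, decay-corrected.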

[5] = normal CD-1 IGS male mice, 60 min; cited from earlier work
[6] = 8 male humans, Standard Adult Male phantom
[7] = injected activity of 166.5 MBq (4.5 mCi)

O=C(O)CN(CCN(CC(=O)O)Cc1ccccc1O)Cc1ccccc1O [HBED, N, N’-bis(2-hydroxybenzyl)ethylenediamine-N,N’-diacetic acid]
out complexes DOTA by ([1]; versus DOTA): 99% | out complexes NOTA by ([1]; versus NOTA): 43%

[^68Ga]Ga-3-(3-(((carboxymethyl)(2-((carboxymethyl)(5-(3-((diphosphonomethyl)amino)-3-oxopropyl)-2-hydroxybenzyl)amino)ethyl)amino)methyl)-4-hydroxyphenyl)propanoic acid [[^68Ga]Ga-P15-041]
Effective dose equivalent, Mean [2, 6]: 2.31E-02 mSv/MBq | Effective dose, Mean [2, 6]: 0.0173 ± 0.0036 mSv/MBq and 1.73E-02 mSv/MBq | absorbed dose estimate, Adrenals, Mean [2, 6]: 1.02E-02 mSv/MBq | absorbed dose estimate, Brain, Mean [2, 6]: 3.57E-03 mSv/MBq | absorbed dose estimate, Breasts, Mean [2, 6]: 8.07E-03 mSv/MBq | absorbed dose estimate, Gallbladder wall, Mean [2, 6]: 1.03E-02 mSv/MBq | absorbed dose estimate, Heart Wall, Mean [2, 6]: 1.98E-02 mSv/MBq | absorbed dose estimate, Kidneys, Mean [2, 6]: 4.93E-02 mSv/MBq | absorbed dose estimate, Liver, Mean [2, 6]: 8.16E-03 mSv/MBq | absorbed dose estimate, Lower large intestine wall, Mean [2, 6]: 1.29E-02 mSv/MBq | absorbed dose estimate, Lungs, Mean [2, 6]: 1.73E-02 mSv/MBq | absorbed dose estimate, Muscle, Mean [2, 6]: 9.19E-03 mSv/MBq | absorbed dose estimate, Osteogenic cells, Mean [2, 6]: 2.63E-02 mSv/MBq | absorbed dose estimate, Ovaries, Mean [2, 6]: 1.16E-02 mSv/MBq | absorbed dose estimate, Pancreas, Mean [2, 6]: 1.03E-02 mSv/MBq | absorbed dose estimate, Red Marrow, Mean [2, 6]: 8.04E-03 mSv/MBq | absorbed dose estimate, Skin, Mean [2, 6]: 7.85E-03 mSv/MBq | absorbed dose estimate, Small intestine, Mean [2, 6]: 2.41E-02 mSv/MBq | absorbed dose estimate, Spleen, Mean [2, 6]: 1.17E-02 mSv/MBq | absorbed dose estimate, Stomach wall, Mean [2, 6]: 9.77E-03 mSv/MBq | absorbed dose estimate, Testes, Mean [2, 6]: 9.57E-03 mSv/MBq | absorbed dose estimate, Thymus, Mean [2, 6]: 9.26E-03 mSv/MBq | absorbed dose estimate, Thyroid, Mean [2, 6]: 8.92E-03 mSv/MBq | absorbed dose estimate, Total Body, Mean [2, 6]: 1.07E-02 mSv/MBq | absorbed dose estimate, Upper large intestine wall, Mean [2, 6]: 1.97E-02 mSv/MBq | absorbed dose estimate, Uterus, Mean [2, 6]: 1.33E-02 mSv/MBq | absorbed dose estimate, Urinary bladder wall, Mean ([2]; 8 male humans, Standard Adult Male phantom, highest individual organ dose): 0.135 mSv/MBq and 1.35E-01 mSv/MBq | absorbed dose to the kidneys [2, 7]: 8.2 mSv | absorbed dose to the urinary bladder wall [2, 7]: 22.5 mSv | effective dose [2, 7]: 2.9 mSv | changes in vital signs before and after injection ([3]; 13 subjects): No clinically significant changes | tolerability / adverse events ([3]; administered to 13 subjects (12 completed protocol)): well-tolerated with no reports of serious adverse events | uptake in bone lesions ([4]; PET/CT, patients with prostate cancer bone metastases): accumulated in known bone lesions; also recorded: lesion uptake consistently above background | activity concentrations in blood and normal bone ([4]; dynamic cohort, n=4, compared to sites of osseous metastasis): low compared to sites of osseous metastasis | clearance from blood and soft tissue ([4]; human PET): cleared rapidly from blood and soft tissue | bone uptake (retention) [5]: 23.5 % injected activity/g

O=C(O)CN1CCN(CC(=O)O)CCN(CC(=O)NC(P(=O)(O)O)P(=O)(O)O)CCN(CC(=O)O)CC1.[68Ga] [[^68Ga]Ga-BPAMD, reference compound]
bone uptake (retention) [5]: 9.2 % injected activity/g

— article PMC7311273 (Nuclear medicine and biology, 2020)
